Laboratory results taken from ChEMBL document CHEMBL2057135, “Synthesis, antitubercular and antimicrobial evaluation of 3-(4-chlorophenyl)-4-substituted pyrazole derivatives” (2012).
Values after ≈ are worked out from the molar mass of the structure shown.

What was measured:
Format in all cases: functional
[1] = tested on: Staphylococcus aureus; assay: Antibacterial activity against Staphylococcus aureus ATCC 29213
[2] = tested on: Pichia kudriavzevii; assay: Antifungal activity against Candida krusei KCCM 11655 after 1 day; conditions: KCCM 11655, 24 h
[3] = tested on: Cryptococcus neoformans; assay: Antifungal activity against Cryptococcus neoformans KCCM 50564 after 1 day; conditions: KCCM 50564, 24 h
[4] = tested on: Aspergillus niger; assay: Antifungal activity against Aspergillus niger KCTC 1231 after 2 days; conditions: KCTC 1231, 48 h
[5] = tested on: Aspergillus flavus; assay: Antifungal activity against Aspergillus flavus KCCM 11899 after 2 days; conditions: KCCM 11899, 48 h
[6] = tested on: Mycobacterium tuberculosis; assay: Antitubercular activity against Mycobacterium tuberculosis H37Rv ATCC 27294 after 7 days by BACTEC method; conditions: H37Rv ATCC 27294, 168 h
In short: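 Screened in vitro against M. tuberculosis H37Rv in a modified BACTEC 460 radiometric system. Test compound stocks were made at 1 mg/ml in DMSO and filter-sterilised through 0.22 µm PTFE filters. MIC was read, with rifampin as the reference agent.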

[7] = tested on: Escherichia coli; assay: Antibacterial activity against Escherichia coli ATCC 25922

SMILES	MIC [1] [µg/mL]	MIC [2] [µg/mL]	MIC [3] [µg/mL]	MIC [4] [µg/mL]	MIC [5] [µg/mL]	MIC [6] [µg/mL]	MIC [7] [µg/mL]
O=C(NN1C(=O)CSC1c1cccc([N+](=O)[O-])c1)c1cc(-c2ccc(Cl)cc2)n[nH]1 (racemic)	8 (≈ 18 µM)	50 (≈ 113 µM)	100 (≈ 225 µM)	25 (≈ 56.3 µM)	100 (≈ 225 µM)	2 (≈ 4.51 µM)	0.6 (≈ 1.35 µM)
COc1cc(C2SCC(=O)N2NC(=O)c2cc(-c3ccc(Cl)cc3)n[nH]2)ccc1O (racemic)	0.15 (≈ 0.337 µM)	12.5 (≈ 28.1 µM)	1.6 (≈ 3.6 µM)	1.6 (≈ 3.6 µM)	12.5 (≈ 28.1 µM)	0.65 (≈ 1.46 µM)	0.05 (≈ 0.112 µM)
O=C(O)c1cn(C2CC2)c2cc(N3CCNCC3)c(F)cc2c1=O [CIPROFLOXACIN]	0.25 (≈ 0.754 µM)	–	–	–	–	–	–
COc1cc([C@@H]2[C@@H](Cl)C(=O)N2NC(=O)c2cc(-c3ccc(Cl)cc3)n[nH]2)ccc1O (racemic)	0.125 (≈ 0.279 µM)	1.6 (≈ 3.58 µM)	12.5 (≈ 27.9 µM)	3.2 (≈ 7.15 µM)	25 (≈ 55.9 µM)	0.6 (≈ 1.34 µM)	0.025 (≈ 0.0559 µM)
O=C(NN1C(=O)[C@H](Cl)[C@H]1c1ccc(O)cc1)c1cc(-c2ccc(Cl)cc2)n[nH]1 (racemic)	0.04 (≈ 0.0959 µM)	25 (≈ 59.9 µM)	3.2 (≈ 7.67 µM)	1.6 (≈ 3.83 µM)	12.5 (≈ 30 µM)	0.6 (≈ 1.44 µM)	0.01 (≈ 0.024 µM)
O=C(NN1C(=O)[C@H](Cl)[C@H]1c1ccccc1O)c1cc(-c2ccc(Cl)cc2)n[nH]1 (racemic)	0.125 (≈ 0.3 µM)	6.3 (≈ 15.1 µM)	1.6 (≈ 3.83 µM)	12.5 (≈ 30 µM)	12.5 (≈ 30 µM)	0.35 (≈ 0.839 µM)	0.019 (≈ 0.0455 µM)
O=C(N/N=C/c1ccccc1)c1cc(-c2ccc(Cl)cc2)n[nH]1	4 (≈ 12.3 µM)	12.5 (≈ 38.5 µM)	1.6 (≈ 4.93 µM)	50 (≈ 154 µM)	3.2 (≈ 9.85 µM)	> 5	1 (≈ 3.08 µM)
O=C(NN1C(=O)CSC1c1ccccc1[N+](=O)[O-])c1cc(-c2ccc(Cl)cc2)n[nH]1 (racemic)	2 (≈ 4.51 µM)	25 (≈ 56.3 µM)	3.2 (≈ 7.21 µM)	50 (≈ 113 µM)	50 (≈ 113 µM)	4 (≈ 9.01 µM)	0.1 (≈ 0.225 µM)
CO[C@H]1/C=C/O[C@@]2(C)Oc3c(C)c(O)c4c(O)c(c(/C=N/N5CCN(C)CC5)c(O)c4c3C2=O)NC(=O)/C(C)=C\C=C\[C@H](C)[C@H](O)[C@@H](C)[C@@H](O)[C@@H](C)[C@H](OC(C)=O)[C@@H]1C [RIFAMPIN]	–	–	–	–	–	0.125 (≈ 0.152 µM)	–
COc1ccc([C@@H]2[C@@H](Cl)C(=O)N2NC(=O)c2cc(-c3ccc(Cl)cc3)n[nH]2)cc1OC (racemic)	0.05 (≈ 0.108 µM)	12.5 (≈ 27.1 µM)	3.2 (≈ 6.94 µM)	12.5 (≈ 27.1 µM)	6.3 (≈ 13.7 µM)	1.15 (≈ 2.49 µM)	0.5 (≈ 1.08 µM)
O=C(NN1C(=O)[C@H](Cl)[C@H]1c1ccccc1)c1cc(-c2ccc(Cl)cc2)n[nH]1 (racemic)	0.51 (≈ 1.27 µM)	100 (≈ 249 µM)	50 (≈ 125 µM)	25 (≈ 62.3 µM)	100 (≈ 249 µM)	1.25 (≈ 3.12 µM)	0.48 (≈ 1.2 µM)
O=C(N/N=C/c1ccccc1[N+](=O)[O-])c1cc(-c2ccc(Cl)cc2)n[nH]1	8 (≈ 21.6 µM)	100 (≈ 270 µM)	1.6 (≈ 4.33 µM)	3.2 (≈ 8.65 µM)	25 (≈ 67.6 µM)	> 5	8 (≈ 21.6 µM)
O=C(N/N=C/c1ccc(O)cc1)c1cc(-c2ccc(Cl)cc2)n[nH]1	0.35 (≈ 1.03 µM)	100 (≈ 293 µM)	50 (≈ 147 µM)	12.5 (≈ 36.7 µM)	50 (≈ 147 µM)	1.1 (≈ 3.23 µM)	0.012 (≈ 0.0352 µM)
COc1ccc(C2SCC(=O)N2NC(=O)c2cc(-c3ccc(Cl)cc3)n[nH]2)cc1OC (racemic)	0.06 (≈ 0.131 µM)	12.5 (≈ 27.2 µM)	50 (≈ 109 µM)	6.3 (≈ 13.7 µM)	12.5 (≈ 27.2 µM)	1.2 (≈ 2.61 µM)	0.2 (≈ 0.436 µM)
O=C(NN1C(=O)[C@H](Cl)[C@H]1c1ccccc1[N+](=O)[O-])c1cc(-c2ccc(Cl)cc2)n[nH]1 (racemic)	6 (≈ 13.4 µM)	12.5 (≈ 28 µM)	50 (≈ 112 µM)	100 (≈ 224 µM)	50 (≈ 112 µM)	1.9 (≈ 4.26 µM)	0.5 (≈ 1.12 µM)
COc1c(N2C[C@@H]3CCCN[C@@H]3C2)c(F)cc2c(=O)c(C(=O)O)cn(C3CC3)c12 [MOXIFLOXACIN]	0.06 (≈ 0.149 µM)	–	–	–	–	–	0.015 (≈ 0.0374 µM)
O=C(NN1C(=O)[C@H](Cl)[C@H]1c1ccc(Cl)cc1)c1cc(-c2ccc(Cl)cc2)n[nH]1 (racemic)	0.28 (≈ 0.643 µM)	6.3 (≈ 14.5 µM)	1.6 (≈ 3.67 µM)	6.3 (≈ 14.5 µM)	12.5 (≈ 28.7 µM)	1 (≈ 2.3 µM)	0.01 (≈ 0.023 µM)
O=C(NN1C(=O)[C@H](Cl)[C@H]1c1ccccc1Cl)c1cc(-c2ccc(Cl)cc2)n[nH]1 (racemic)	0.034 (≈ 0.078 µM)	1.6 (≈ 3.67 µM)	6.3 (≈ 14.5 µM)	12.5 (≈ 28.7 µM)	12.5 (≈ 28.7 µM)	0.55 (≈ 1.26 µM)	0.031 (≈ 0.0712 µM)
O=C(NN1C(=O)CSC1c1ccc(O)cc1)c1cc(-c2ccc(Cl)cc2)n[nH]1 (single isomer, unassigned; (+))	0.125 (≈ 0.301 µM)	50 (≈ 121 µM)	1.6 (≈ 3.86 µM)	1.6 (≈ 3.86 µM)	12.5 (≈ 30.1 µM)	0.39 (≈ 0.94 µM)	0.017 (≈ 0.041 µM)
O=C(NN1C(=O)[C@H](Cl)[C@H]1c1cccc([N+](=O)[O-])c1)c1cc(-c2ccc(Cl)cc2)n[nH]1 (racemic)	1.2 (≈ 2.69 µM)	100 (≈ 224 µM)	50 (≈ 112 µM)	12.5 (≈ 28 µM)	50 (≈ 112 µM)	1.99 (≈ 4.46 µM)	0.33 (≈ 0.739 µM)
COc1ccc(/C=N/NC(=O)c2cc(-c3ccc(Cl)cc3)n[nH]2)cc1OC	0.25 (≈ 0.65 µM)	50 (≈ 130 µM)	12.5 (≈ 32.5 µM)	25 (≈ 65 µM)	12.5 (≈ 32.5 µM)	0.37 (≈ 0.961 µM)	4 (≈ 10.4 µM)
Nc1nc(=O)[nH]cc1F [FLUCYTOSINE]	–	6.3 (≈ 48.8 µM)	6.3 (≈ 48.8 µM)	6.3 (≈ 48.8 µM)	25 (≈ 194 µM)	–	–
O=C(NN1C(=O)CSC1c1ccccc1Cl)c1cc(-c2ccc(Cl)cc2)n[nH]1 (racemic)	0.02 (≈ 0.0462 µM)	12.5 (≈ 28.8 µM)	1.6 (≈ 3.69 µM)	25 (≈ 57.7 µM)	50 (≈ 115 µM)	0.5 (≈ 1.15 µM)	0.048 (≈ 0.111 µM)
COc1ccc(C2SCC(=O)N2NC(=O)c2cc(-c3ccc(Cl)cc3)n[nH]2)cc1 (racemic)	0.5 (≈ 1.17 µM)	50 (≈ 117 µM)	12.5 (≈ 29.1 µM)	3.2 (≈ 7.46 µM)	25 (≈ 58.3 µM)	0.65 (≈ 1.52 µM)	0.04 (≈ 0.0933 µM)
O=C(NN1C(=O)CSC1c1ccccc1O)c1cc(-c2ccc(Cl)cc2)n[nH]1 (racemic)	0.06 (≈ 0.145 µM)	12.5 (≈ 30.1 µM)	6.3 (≈ 15.2 µM)	6.3 (≈ 15.2 µM)	12.5 (≈ 30.1 µM)	0.5 (≈ 1.21 µM)	0.028 (≈ 0.0675 µM)
O=C(NN1C(=O)CSC1c1ccccc1)c1cc(-c2ccc(Cl)cc2)n[nH]1 (racemic)	0.91 (≈ 2.28 µM)	50 (≈ 125 µM)	12.5 (≈ 31.3 µM)	25 (≈ 62.7 µM)	12.5 (≈ 31.3 µM)	3.15 (≈ 7.9 µM)	0.28 (≈ 0.702 µM)
COc1ccc([C@@H]2[C@@H](Cl)C(=O)N2NC(=O)c2cc(-c3ccc(Cl)cc3)n[nH]2)cc1 (racemic)	0.0025 (≈ 0.0058 µM)	12.5 (≈ 29 µM)	1.6 (≈ 3.71 µM)	3.2 (≈ 7.42 µM)	12.5 (≈ 29 µM)	1.2 (≈ 2.78 µM)	0.06 (≈ 0.139 µM)
OC(Cn1cncn1)(Cn1cncn1)c1ccc(F)cc1F [FLUCONAZOLE]	–	25 (≈ 81.6 µM)	6.3 (≈ 20.6 µM)	6.3 (≈ 20.6 µM)	25 (≈ 81.6 µM)	–	–
